According to the RNAGym collection of RNA variant scans (doi:10.1126/science.aae0568):
Variants at the floor of the assay were thinned out.

B1: tRNA (parent)
chain: GUUCCGUUGGCGUAAUGGUAACGCGUCUCCCUCCUAAGGAGAAGACUGCGGGUUCGAGUCCCGUACGGAACG

Variants of: B1
Assay: yeast fitness relative to wild type (ratio to wild type); higher = fitter; tRNA-Arg(CCU), competitive growth, 37 C, YPD
How it was run: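 Gene amplicons from the start population and from each of six end populations were read by 100-nucleotide paired-end sequencing. Those end populations came from pooled Saccharomyces cerevisiae strains carrying tRNA-Arg(CCU) gene variants at the native locus, competed in YPD at 37°C for 24 hours. Fitness relative to wild type was worked out from changes in genotype frequencies. Genotypes needed ≥ 100 starting reads, and estimates < 0.5 were set to 0.5.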

Compared with U13C C27G A37U C60A, U13C C30U A40G C55A G63C A65C is lower in yeast fitness: 0.727 for the first, ≤ 0.5 for the second.

Going from U13A G58C C60U C66G to U13C A43G G52C, the yeast fitness falls from 0.574 to ≤ 0.5.

Compared with U13C A36U G51C, U13C A40U A57G is higher in yeast fitness: ≤ 0.5 for the first, 0.688 for the second.

First: U13A G58C A69U
Second: U13C A15G C30A C62G
The yeast fitness of the first is higher: 1.04 for the first, ≤ 0.5 for the second.

U13C C31U A57G C60U U64A C66A A69C and U13C C22A C29U cannot be ordered by yeast fitness: ≤ 0.5 for the first, ≤ 0.5 for the second.

Compared with U13A G39C, U13C U19G A20G C31U G44A is lower in yeast fitness: 0.779 for the first, ≤ 0.5 for the second.

Compared with U13C A15G A65C, U13A U16A C61U G63C is lower in yeast fitness: 0.583 for the first, ≤ 0.5 for the second.

U13C A20G A37G G58A and U13C A42U U47C G51A A70C cannot be ordered by yeast fitness: ≤ 0.5 for the first, ≤ 0.5 for the second.

First: U13A U32C A40C G67A
Second: U13C G48A C61G A69C
The yeast fitness of the first is lower: ≤ 0.5 for the first, 0.594 for the second.

First: U13C U16G C27G C49A C60A
Second: U13C A36C
The yeast fitness of the first is lower: ≤ 0.5 for the first, 0.643 for the second.

Going from U13C A36G to U13A G41A U64C A70G, the yeast fitness falls from 1.01 to ≤ 0.5.

Compared with U13C A14C C34U G38C G51A A57C C66U, U13C C31A is higher in yeast fitness: ≤ 0.5 for the first, 0.901 for the second.

Compared with U13C C31U, U13A U28A is lower in yeast fitness: 1.01 for the first, 0.772 for the second.

U13A U16A C61G and U13C C29G A36G G41A G48C cannot be ordered by yeast fitness: ≤ 0.5 for the first, ≤ 0.5 for the second.

Compared with U13A G39A A45G U54A, U13C A45G is higher in yeast fitness: ≤ 0.5 for the first, 0.916 for the second.

Compared with U13C C30A G38A C55A A65C, U13A U54A A69U is higher in yeast fitness: ≤ 0.5 for the first, 0.529 for the second.

First: U13C U16G A70U
Second: U13C C31U C34U A40G U47A
The yeast fitness of the first is higher: 0.595 for the first, ≤ 0.5 for the second.

Compared with U13C A15U C46A A65C, U13A G17C C31A is higher in yeast fitness: ≤ 0.5 for the first, 0.623 for the second.

Going from U13A G23A U35G U59C to U13C U26C, the yeast fitness rises from 0.528 to 0.809.

Compared with U13C C31G U47G U53G C61U G68A, U13C G18A G41A C62G A65U is higher in yeast fitness: 0.591 for the first, 0.619 for the second.

First: U13A C66A
Second: U13A U54C C55U C62U G68C
The yeast fitness of the first is lower: 0.619 for the first, 0.686 for the second.

First: U13A G41A A45C
Second: U13C C27A
The yeast fitness of the first is lower: 0.552 for the first, 0.963 for the second.

Going from U13C A36G C62U to U13C G44A A69U, the yeast fitness rises from 0.693 to 0.696.

Compared with U13C G39A, U13A G18C U26A is lower in yeast fitness: 0.982 for the first, ≤ 0.5 for the second.

Compared with U13C G38A, U13A U35A A40U G41A A42C is lower in yeast fitness: 0.708 for the first, ≤ 0.5 for the second.

U13A G18C C27U A40G G41A A45U and U13C C31G C33G cannot be ordered by yeast fitness: ≤ 0.5 for the first, ≤ 0.5 for the second.

U13C G48C A57C and U13C G48C A57G cannot be ordered by yeast fitness: ≤ 0.5 for the first, ≤ 0.5 for the second.

Compared with U13C A21G, U13C C31A G56C is lower in yeast fitness: 1.09 for the first, 0.57 for the second.

Compared with U13C A37G G58A, U13C A14U C46U G48A C55U G68U is lower in yeast fitness: 0.647 for the first, ≤ 0.5 for the second.

Going from U13C A15G A43U to U13C C30G U35C, the yeast fitness falls from 0.752 to ≤ 0.5.

Going from U13C A42U U54C to U13A U53C U59A U64A A70C, the yeast fitness falls from 0.592 to ≤ 0.5.

U13C G38C A40U C49A C66A and U13A U32A A37U G41A cannot be ordered by yeast fitness: ≤ 0.5 for the first, ≤ 0.5 for the second.

First: U13C A45C G50U A57G
Second: U13C C30A
The yeast fitness of the first is lower: ≤ 0.5 for the first, 0.825 for the second.

Compared with U13C C30G, U13C C31U A43G C60G is lower in yeast fitness: 0.578 for the first, ≤ 0.5 for the second.

First: U13C A20C A42U
Second: U13A U19C A20U C29G C33G A37G C49U
The yeast fitness of the first is higher: 0.558 for the first, ≤ 0.5 for the second.

Going from U13C A40U A69U to U13C G56A, the yeast fitness rises from 0.793 to 1.04.

Going from U13C G56C to U13A U16A C24G C33G C62G, the yeast fitness falls from 0.549 to ≤ 0.5.

Going from U13A U32C to U13A U32A, the yeast fitness falls from 0.875 to 0.69.

Going from U13A G23C to U13A G23A, the yeast fitness rises from 0.57 to 0.659.

First: U13C G25C A40C
Second: U13C C29U
The yeast fitness of the first is lower: 0.667 for the first, 0.831 for the second.

First: U13C G25C C30G
Second: U13C C33A A36C G63C C66G
The yeast fitness of the first is higher: 0.611 for the first, ≤ 0.5 for the second.

First: U13C G18A C66G
Second: U13A U26G C29U
The yeast fitness of the first is higher: 0.662 for the first, ≤ 0.5 for the second.
